Experiments:
[1] = tested on: Gsc, Mixl1, Smad7, Skil, SerpinE1, Lefty1 expression in mESCs; assay: qRT-PCR of activin/nodal target genes in mESCs / embryoid bodies; assay type: cell-based, mouse
Summary of the method: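 E14Tg2a.IV mESCs were kept feeder-free with LIF; Trim33-null lines were kept on MEFs. Variants were Trim33 knockdown by lentiviral shRNA, Smad2/3-depleted, Smad4-null, or reconstituted with TRIM33 constructs. Embryoid bodies formed for 2.5 days, then received activin A (50 ng/ml) or SB431542 (10 μM) for 2 h. Total RNA went to qRT-PCR. Mean ± S.D. of quadruplicates, three independent experiments.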

TRIM33 PHD-Bromo = molecular target: T1, TRIM33 PHD-Bromo (Homo sapiens, UniProt Q9UPN9); assay: ITC binding of H3; details: versus H3(1-28) (KD=0.46 μM)
T1 sequence (Q9UPN9 882-1087 limits assumed): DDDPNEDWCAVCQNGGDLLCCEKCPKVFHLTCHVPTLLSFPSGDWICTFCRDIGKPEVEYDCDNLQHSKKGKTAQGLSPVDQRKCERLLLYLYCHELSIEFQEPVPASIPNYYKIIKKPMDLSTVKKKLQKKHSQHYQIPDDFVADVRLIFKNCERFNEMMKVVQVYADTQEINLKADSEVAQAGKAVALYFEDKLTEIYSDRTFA

HaCaT keratinocytes [2] = assay: TGF-β gene responses in HaCaT; assay type: cell-based, human; details: qRT-PCR
[3] = tested on: MDA-MB-231 breast carcinoma cells; assay: TGF-β gene responses in MDA-MB-231; assay type: cell-based, human; details: qRT-PCR, MDA-MB-231, TRIM33 depletion
HaCaT cells = assay: Luciferase reporter, SERPINE1; assay type: cell-based, human; details: SERPINE1 (PAI1) element
MDA-MB-231 cells = assay: Luciferase reporter, repeats of Smad binding element; assay type: cell-based, human; details: SBE repeats
HaCaT keratinocytes [4] = details: and our unpublished work, ref Gomis et al., 2006; cited from earlier work
[5] = tested on: MDA-MB-231 breast carcinoma cells; details: and our unpublished work, ref Gomis et al., 2006; cited from earlier work
[6] = tested on: TRIM33-Smad2/3 complex in mESCs; assay: Smad2/3 co-immunoprecipitation, TRIM33-Smad2/3 complex formation; assay type: cell-based, mouse
[7] = tested on: Smad4-Smad2/3 complex in mESCs; assay: Smad2/3 co-immunoprecipitation, Smad4-Smad2/3 complex formation; assay type: cell-based, mouse
[8] = tested on: activin responsive genes in EBs; assay: Genome-wide transcriptomic analysis; assay type: cell-based, mouse; details: >3 fold change
[9] = tested on: TRIM33 at Gsc and Mixl1 promoters; assay: ChIP of TRIM33 at Gsc / Mixl1 promoters; assay type: cell-based, mouse
Summary of the method: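 EBs (day 2.5) came from wild-type, Trim33-depleted, Smad2/3-depleted or Smad4-null mESCs. They were given activin A (50 ng/ml) or SB431542 (10 μM) for 2 h. Formaldehyde crosslinking (1%, 37 °C, 10 min) was quenched with glycine. Anti-TRIM33 ChIP used a kit, with absolute qPCR of Gsc/Mixl1 promoter regions reported as % input. Mean ± S.D. of quadruplicates, at least three experiments.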

[10] = tested on: Smad4 at Gsc and Mixl1 promoters; assay: ChIP of Smad4 at Gsc / Mixl1 promoters; assay type: cell-based, mouse; details: EBs day 2.5, activin 2 h
Summary of the method: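 Wild-type, shRNA Trim33-depleted or TRIM33-reconstituted mESCs formed EBs for 2.5 days, then 2 h with activin A (50 ng/ml) or SB431542 (10 μM). Cells were crosslinked in 1% formaldehyde at 37 °C for 10 min and quenched in 0.125 M glycine. Anti-Smad4 ChIP was read by absolute qPCR of Gsc (−0.4 kb) and Mixl1 (−0.5/−0.2 kb) as % input. Mean ± S.D. of quadruplicates, three experiments.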

[11] = tested on: histone H3 modified residues at Gsc and Mixl1 promoters; assay: ChIP of histone H3 marks at Gsc and Mixl1 promoters; assay type: cell-based, mouse; details: activin
Summary of the method: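 Histone-mark ChIP used day-2.5 mESC embryoid bodies treated with activin A (50 ng/ml) or SB431542 (10 μM). Cells were fixed with 1% formaldehyde (37 °C, 10 min) and quenched with glycine. Antibodies recognised modified H3 residues; protein A/G beads alone served as negative controls. Mono-nucleosome templates came from micrococcal nuclease digestion. Absolute qRT-PCR, percent of input. Mean ± S.D. of quadruplicates, ≥3 experiments.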

[12] = tested on: HP1γ at Gsc and Mixl1 promoters; assay: ChIP of HP1γ at Gsc and Mixl1 promoters; assay type: cell-based, mouse; details: wild type and Trim33-null EBs day 2.5, activin 2 h
Summary of the method: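 Mouse E14Tg2a.IV ESCs (feeder-free, LIF) and Trim33-null ESCs (C57Bl/6J, on MEFs) formed EBs for 2.5 days, then got activin or SB for 2 h. HP1γ or no-antibody ChIP used a kit. Absolute qPCR covered Gsc −2.3 kb and Mixl1 −0.2/−0.5 kb, as % input. Mean ± S.D. of quadruplicates.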

[13] = tested on: RNA Pol II at Gsc and Mixl1 promoters; assay: ChIP of RNA Pol II at Gsc and Mixl1 promoters; assay type: cell-based, mouse; details: Gsc -0.1 kb, Mixl1 -0.2 kb, EBs day 2.5, activin 2 h
Summary of the method: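 Mouse ESC embryoid bodies at day 2.5 (wild type or Trim33-null) received activin or SB431542 for 2 h. ChIP used anti-RNA Pol II. qRT-PCR read Gsc −0.1 kb and Mixl1 −0.2 kb as percent of input. Mean ± S.D. of quadruplicates, two independent experiments.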

NC(=O)c1ccc(-c2nc(-c3ccc4c(c3)OCO4)c(-c3ccccn3)[nH]2)cc1 [SB431542, reference compound]
sensitivity of endogenous nodal-like factor responses to SB431542 ([1]; mESC EBs, SB431542 10 μM): SB431542-sensitive

H3(1-28) acetylation of K18: H3(1-28) with acetylation of K18
enhancement of binding relative to H3(1-28) (TRIM33 PHD-Bromo): 2.3 fold

TGF-β
TGF-β response of SMAD7, SKIL and SERPINE1 on TRIM33 depletion (HaCaT keratinocytes [2]): did not significantly alter the TGF-β response | TGF-β response of SMAD7, SKIL and SERPINE1 on TRIM33 depletion [3]: did not significantly alter the TGF-β response | reporter response on TRIM33 depletion (HaCaT cells): increased the activity of these constructs | reporter response on TRIM33 depletion (MDA-MB-231 cells): increased the activity of these constructs | most TGF-β responses on RNAi depletion of Smad2/3 and Smad4 or TRIM33 (HaCaT keratinocytes [4]): inhibited by RNAi-mediated depletion of Smad2/3 and Smad4, but not by depletion of TRIM33 | most TGF-β responses on RNAi depletion of Smad2/3 and Smad4 or TRIM33 [5]: inhibited by RNAi-mediated depletion of Smad2/3 and Smad4, but not by depletion of TRIM33

activin: recombinant activin A (R&D Systems), ligand sharing receptors with nodal
formation of TRIM33-Smad2/3 complex, Smad4 requirement ([6]; Smad4-null mESCs): did not require Smad4 | t1/2 of TRIM33-Smad2/3 complex formation ([6]; mESCs, activin A 50 ng/ml): ~30 min | formation of Smad4-Smad2/3 complex on TRIM33 depletion ([7]; TRIM33 shRNA or knock-out mESCs): did not inhibit the formation of the Smad4-Smad2/3 complex | t1/2 of Smad4-Smad2/3 complex formation ([7]; mESCs, activin A 50 ng/ml): ~30 min | responsiveness to activin ([1]; Cripto/cryptic-depleted cells): remained responsive to activin | induction of Gsc, Mixl1, Smad7 ([1]; RNAi-mediated depletion of TRIM33, EB 2.5 days, activin 2 h): strongly blunted the induction of Gsc and Mixl1 but not that of Smad7 | Gsc, Mixl1 and Smad7 responses to added activin ([1]; Smad4-null or Smad2/3-depleted mESCs, EB 2.5 days, 2 h): lacked Gsc, Mixl1 and Smad7 responses | Gsc and Mixl1 responses ([1]; TRIM33-depleted cells reconstituted with shRNA-insensitive TRIM33 vector): restored the Gsc and Mixl1 responses | expression of Smad7, Skil and SerpinE1 ([1]; Trim33-null ESC lines, activin): stimulated the expression of the common Smad2/3 target genes | Lefty1 induction by activin ([1]; Trim33-null mESCs, Smad4-null mESCs depleted of TRIM33): blunted | expression of Gsc and Mixl1 ([1]; two independent Trim33-null ESC lines, activin): failed to stimulate the expression of Gsc and Mixl1 | total activin gene responses ([8]; p<0.05): 407 responses | activin gene responses requiring both Smad4 and TRIM33 ([8]; p<0.05, of 407 responses): 333 responses | TRIM33 ChIP binding, Mixl1 ([9]; EBs day 2.5, activin 2 h): Activin-dependent binding of TRIM33 occurred near the Mixl1 ARE | activin-dependent TRIM33 binding on Smad2/3 depletion, Mixl1 ([9]; depletion of Smad2/3): inhibited the activin-dependent binding of TRIM33 | activin-induced TRIM33 binding, effect of Smad4 ([9]; wild-type versus Smad4-null ESCs): enhanced the activin-induced binding of TRIM33 to its sites | Smad4 ChIP binding, Gsc [10]: Activin-dependent binding of Smad4 occurred only at the ARE | level of H3K18ac ([11]; TRIM33 binding regions and throughout Gsc and Mixl1 promoters): rapid, marked increase in the level of H3K18ac | levels of H3K14ac and H3K23ac [11]: increased by activin | level of H3K9me3 ([11]; throughout these regions of Gsc and Mixl1 promoters): did not affect the level of H3K9me3 | HP1γ binding to TRIM33 target regions [12]: inhibited by activin addition in a TRIM33-dependent manner | level of Pol II binding to initiator region [13]: increase in the level of Pol II binding

Reference: paper PMC3582033 (Cell, 2011)
